How the values were obtained:
[1] = biological target: T1, cGMP-specific 3',5'-cyclic phosphodiesterase (Homo sapiens, UniProt O76074); assay: Inhibitory activity against PDE5 from human corpus cavernosum
[2] = biological target: T1, cGMP-specific 3',5'-cyclic phosphodiesterase; assay: Inhibition of PDE5 (Phosphodiesterase) from human corpus cavernosum
Summary of the method: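 Enzyme was PDE5 from human corpus cavernosum. Compounds were serially diluted in 100% DMSO and added to assay buffer at 2% DMSO final. […] Ki was derived, with IC50 instead for a few compounds. Values are means of three experiments.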

[3] = biological target: Phosphodiesterase 2 and 5 (PDE2 and PDE5) (Homo sapiens) (UniProt O76074+O00408); assay: Relative inhibition of PDE2 and PDE5 from human corpus cavernosum; type: protein assay
Summary of the method: (§1)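 Ratio of inhibition of a second human PDE to that of PDE5 from corpus cavernosum. PDE2 was from corpus cavernosum and PDE6 from retinal cone. Compounds were diluted in DMSO to 2% DMSO final. Ki was determined for each enzyme.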

[4] = species on record: Homo sapiens; assay: Relative inhibition of PDE6 from human retinal cone and PDE5 from human corpus cavernosum; summary of the method: as §1
[5] = test system: Canis familiaris; assay: In vivo increased intracavernosal pressure in dogs after intravenous dose; type: functional, Canis lupus familiaris
Summary of the method: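 Ascending intravenous doses given at 40-min intervals after control responses were established. Intracavernosal pressure (ICP) was evoked 15 min after each dose by pelvic nerve electrical stimulation at the same setting. Effect was taken as the ICP area under the curve at each stimulation minus the control-response AUC.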

Row | Ki [1] [nM] | SMILES | other results
1 | 188 | COc1ccc(-c2cnc(N3CCc4c([nH]c5ccccc45)C3c3ccc4c(c3)CCO4)nc2)cc1 (stereo in doubt; 15f) | –
2 | – | O=C(c1ccc(-c2ccc(Cl)cc2[N+](=O)[O-])o1)N1CCc2c([nH]c3ccccc23)C1c1ccc2c(c1)OCO2 (stereo not given) | IC50 [2]: 105 nM
3 | > 100 | COc1ccc(-c2cnc(N3CC(O)c4c([nH]c5ccccc45)C3c3ccc4c(c3)OCO4)nc2)cc1OC (stereo not given) | –
4 | > 5000 | O=C(c1ccc(-c2cccc([N+](=O)[O-])c2)o1)N1CCc2c(sc3ccccc23)C1c1ccc2c(c1)OCO2 (stereo not given) | –
5 | – | COc1ccc(-c2cnc(N3CC(=O)c4c([nH]c5ccccc45)C3c3ccc4c(c3)OCO4)nc2)cc1OC (stereo not given) | Selectivity [3]: 23000; Selectivity [4]: 4
6 | 130 | O=C(c1ccc(-c2cccc([N+](=O)[O-])c2)o1)N1CCc2c([nH]c3ccccc23)C1c1ccc2c(c1)OCO2 (stereo not given) | –
7 | 32.3 | O=C(c1ccc(-c2ccccn2)o1)N1CCc2c([nH]c3ccccc23)C1c1ccc2c(c1)CCO2 (stereo not given) | Selectivity [3]: 308; Selectivity [4]: 32
8 | – | Cc1ncc(-c2cnc(N3CCc4c([nH]c5ccccc45)C3c3ccc4c(c3)CCO4)nc2)n1C (stereo not given) | Selectivity [3]: > 4000; Selectivity [4]: 187
9 | 64.2 | CC(=O)Nc1ccc(-c2ccc(C(=O)N3CCc4c([nH]c5ccccc45)C3c3ccc4c(c3)OCO4)o2)cc1 (stereo not given) | –
10 | 189 | COc1ccc(-c2cnc(N3CCc4c([nH]c5ccccc45)C3c3ccc4c(c3)CCO4)nc2)cc1 (stereo in doubt; 8f) | –
11 | 219 | O=C(c1ccc(-c2ccccc2[N+](=O)[O-])o1)N1CCc2c([nH]c3ccccc23)C1c1ccc2c(c1)OCO2 (stereo not given) | –
12 | 246 | COc1ccc(-c2cnc(N3CCc4c([nH]c5ccccc45)C3c3ccc4c(c3)OCO4)nc2)cc1 (stereo in doubt; 15a) | –
13 | – | O=C(O)CCCC(=O)Nc1cccc(-c2ccc(C(=O)N3CCc4c([nH]c5ccccc45)C3c3ccc4c(c3)OCO4)o2)c1 (stereo not given) | IC50 [2]: 95 nM
14 | – | O=C(c1ccc(-c2ccc(Cl)cc2[N+](=O)[O-])o1)N1CCc2c([nH]c3ccccc23)[C@H]1c1ccc2c(c1)OCO2 | IC50 [2]: 67 nM
15 | 126 | O=C(c1ccc(-c2cccc(C(F)(F)F)c2)o1)N1CCc2c([nH]c3ccccc23)C1c1ccc2c(c1)OCO2 (stereo not given) | –
16 | 77.5 | O=C(c1ccc(-c2ccc([N+](=O)[O-])cc2)o1)N1CCc2c([nH]c3ccccc23)C1c1ccc2c(c1)OCO2 (stereo not given) | –
17 | 543 | Cc1ccc(-c2cnc(N3CCc4c([nH]c5ccccc45)C3c3ccc4c(c3)OCO4)nc2)cc1 (stereo not given) | –

Row | Ki [1] [nM] | SMILES | other results
18 | 8.11 | CN1CCN(C(=O)c2ccc(-c3ccc(C(=O)N4CCc5c([nH]c6ccccc56)C4c4ccc5c(c4)CCO5)o3)cc2)CC1 (stereo not given) | Selectivity [3]: > 10000; Selectivity [4]: 119
19 | 154 | Oc1ccc(-c2cnc(N3CCc4c([nH]c5ccccc45)C3c3ccc4c(c3)CCO4)nc2)cc1 (stereo not given) | –
20 | – | O=C(O)CCCC(=O)Nc1ccc(-c2ccc(C(=O)N3CCc4c([nH]c5ccccc45)C3c3ccc4c(c3)OCO4)o2)cc1 (stereo not given) | IC50 [2]: 100 nM
21 | 132 | CS(=O)(=O)c1ccc(-c2cnc(N3CCc4c([nH]c5ccccc45)C3c3ccc4c(c3)OCO4)nc2)c([N+](=O)[O-])c1 (stereo not given) | –
22 | 18 | COc1ccc(-c2cnc(N3CC(=O)c4c([nH]c5ccccc45)C3c3ccc4c(c3)OCO4)nc2)cc1 (stereo not given) | ED50 [5]: 0.173 mg/kg
23 | 123 | Nc1ccc(-c2ccc(C(=O)N3CCc4c([nH]c5ccccc45)C3c3ccc4c(c3)OCO4)o2)cc1 (stereo not given) | –
24 | 850 | FC(F)(F)c1cccc(-c2ccc(CN3CCc4c([nH]c5ccccc45)C3c3ccc4c(c3)OCO4)o2)c1 (stereo not given) | –
25 | > 1000 | c1ccc2c3c([nH]c2c1)C(c1ccc2c(c1)CCO2)N(c1ncc(-c2ccc(OCCN4CCCC4)cc2)cn1)CC3 (stereo not given) | –
26 | 246 | COc1ccc(-c2cnc(N3CCc4c([nH]c5ccccc45)C3c3ccc4c(c3)OCO4)nc2)cc1 (stereo in doubt; 8a) | –
27 | – | CCCc1nn(C)c2c(=O)[nH]c(-c3cc(S(=O)(=O)N4CCN(C)CC4)ccc3OCC)nc12 | ED50 [5]: 0.0051 mg/kg
28 | – | O=C(c1ccc(-c2ccc(Cl)cc2[N+](=O)[O-])o1)N1CCc2c([nH]c3ccccc23)[C@@H]1c1ccc2c(c1)OCO2 | IC50 [2]: > 10000 nM
29 | – | O=C(c1ccc(-c2ccccc2)o1)N1CCc2c([nH]c3ccccc23)C1c1ccc2c(c1)OCO2 (stereo not given) | IC50 [2]: 750 nM
30 | > 10000 | COc1ccc(-c2cnc(N3CCc4c([nH]c5ccccc45)C3c3ccc(OC)c(OC)c3)nc2)cc1 (stereo not given) | –
31 | 179 | Nc1cccc(-c2ccc(C(=O)N3CCc4c([nH]c5ccccc45)C3c3ccc4c(c3)OCO4)o2)c1 (stereo not given) | –
32 | 50.6 | CC(=O)Nc1cccc(-c2ccc(C(=O)N3CCc4c([nH]c5ccccc45)C3c3ccc4c(c3)OCO4)o2)c1 (stereo not given) | –
33 | 126 | Clc1ccc(-c2cnc(N3CCc4c([nH]c5ccccc45)C3c3ccc4c(c3)OCO4)nc2)cc1 (stereo not given) | –

From ChEMBL document CHEMBL1136605, “Synthesis and biological activities of novel beta-carbolines as PDE5 inhibitors” (Bioorg Med Chem Lett, 2003)
